For data set [1], the target named is T1, Cholesterol side-chain cleavage enzyme, mitochondrial (Rattus norvegicus, UniProt P14137).
T1 sequence (P14137 whole entry): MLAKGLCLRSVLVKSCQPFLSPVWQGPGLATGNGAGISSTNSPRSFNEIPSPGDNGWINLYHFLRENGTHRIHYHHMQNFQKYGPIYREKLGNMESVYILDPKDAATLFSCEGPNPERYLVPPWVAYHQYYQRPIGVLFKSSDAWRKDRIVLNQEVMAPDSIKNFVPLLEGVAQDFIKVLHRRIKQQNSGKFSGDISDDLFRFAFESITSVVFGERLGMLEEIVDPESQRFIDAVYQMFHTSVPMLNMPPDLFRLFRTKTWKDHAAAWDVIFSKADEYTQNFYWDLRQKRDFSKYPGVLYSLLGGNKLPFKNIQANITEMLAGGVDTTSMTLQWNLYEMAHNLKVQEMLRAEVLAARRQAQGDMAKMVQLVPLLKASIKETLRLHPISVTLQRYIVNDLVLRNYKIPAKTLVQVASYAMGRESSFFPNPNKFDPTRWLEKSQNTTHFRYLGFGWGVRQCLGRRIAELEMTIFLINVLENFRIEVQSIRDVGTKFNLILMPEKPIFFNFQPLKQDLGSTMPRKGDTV
Description: Stimulation of pregnenolone formation from rat C6 glioma cells. It is filed as functional, cell-based. On the set-up: concentration or dose not given beside the values. An outline of the steps: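 Rat C6 glioma cells exposed to compound for 2 h at 37 °C; pregnenolone measured by radioimmunoassay and expressed as % increase over control; mean ± SEM of at least three determinations.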

Data set [2] deals with GABA-A receptor; anion channel (Rattus norvegicus) (UniProt O09028+P15431+P18506+P18508+P19969+P20236+P23574+P23576+P28471+P28473+P30191+P62813+P63079+P63138+Q91ZM7+Q9ES14). Description: Percent inhibition of rat benzodiazepine receptor assayed using [3H]-flumazenil radioligand at 10 um concentration. It is filed as protein-complex assay. The gist of the method: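 Displacement of [3H]flumazenil specific binding in rat brain membranes by test compound at fixed 10 µM; percent inhibition as mean ± SEM of five determinations.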

Data set [3] has as its target Translocator protein (Rattus norvegicus, UniProt P16257). Kind of data set: Binding affinity to peripheral benzodiazepine receptors using [3H]-PK11195 radioligand in rat kidney mitochondrial membrane. The class given is cell membranes.

Each structure is given as a SMILES string. pKi: −log10 of the molar value.

Chain of Translocator protein (P16257 whole entry, looked up): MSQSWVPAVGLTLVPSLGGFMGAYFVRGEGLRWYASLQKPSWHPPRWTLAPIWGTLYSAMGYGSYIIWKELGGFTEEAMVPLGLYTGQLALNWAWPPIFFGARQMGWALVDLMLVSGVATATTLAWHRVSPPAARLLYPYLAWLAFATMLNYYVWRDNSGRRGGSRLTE

Usually inhibition stands for how much of the control response was suppressed. On to `CCCCN(CCCC)C(=O)C(=O)c1c(-c2ccc(F)cc2)[nH]c2ccccc12`, for which the Activity in data set [1] was 26%. This compound also gave an inhibition in data set [2] of 0%.
In general, pKi refers to −log10 of the Ki, conventionally taken in molar units. With `CCCNC(=O)C(=O)c1c(-c2ccccc2)[nH]c2ccccc12`, the pKi in data set [3] is 6.09.
With `CCCCCCN(CCCCCC)C(=O)C(=O)c1c(-c2ccc(Cl)cc2)[nH]c2ccc(Cl)cc12`, the Activity in data set [1] is given as 166%. In data set [2], this compound gave an inhibition of 3%. The same compound had a pKi in data set [3] of 8.24.
The corresponding values for `CCCN(CCC)C(=O)C(=O)c1c(-c2ccccc2)[nH]c2ccc(Cl)cc12` are 10%, 10% and 8.55.
`CCCN(CCC)C(=O)C(=O)c1c(-c2ccc(C)cc2)[nH]c2ccccc12` yielded an Activity in data set [1] of 148%. Besides, in data set [2], the inhibition amounted to 7%.
The corresponding values for `CCCCCCN(CCCCCC)C(=O)C(=O)c1c(-c2ccccc2)[nH]c2ccccc12` are 30% and 10%.
Regarding `CCCCCCN(CCCCCC)C(=O)C(=O)c1c(-c2ccc(Cl)cc2)[nH]c2ccccc12`, the Activity in data set [1] is given as 109%. The inhibition in data set [2] amounted to 4%. Moreover, the pKi in data set [3] was 9.26.
The corresponding values for `CCCCN(CCCC)C(=O)C(=O)c1c(-c2ccc(Cl)cc2)[nH]c2ccc(Cl)cc12` are 147%, 0% and 8.72.
In the case of `CCCN(CCC)C(=O)C(=O)c1c(-c2ccc(Cl)cc2)[nH]c2ccccc12`, in data set [1], the Activity is 40%. Besides, the inhibition in data set [2] is 14%. In addition, the pKi in data set [3] was 8.33.
For the compound `CCCCCCN(CCCCCC)C(=O)C(=O)c1c(-c2ccc(C)cc2)[nH]c2ccccc12`, in data set [1], the Activity worked out at 77%. The compound also showed an inhibition in data set [2] of 6%. The compound also gave a pKi in data set [3] of 8.80.
`CC(C)N(C(=O)C(=O)c1c(-c2ccccc2)[nH]c2ccccc12)C(C)C` registered an inhibition in data set [2] of 4%. This compound had a pKi in data set [3] of 6.99.
The corresponding values for `O=C(C(=O)N1CCCC1)c1c(-c2ccccc2)[nH]c2ccccc12` are 4% and 5.62.
The corresponding values for `O=C(C(=O)N1CCCCCC1)c1c(-c2ccccc2)[nH]c2ccccc12` are 5% and 7.48.
The corresponding values for `CCCN(CCC)C(=O)Cc1c(-c2ccc(Cl)cc2)nc2ccc(Cl)cn12` [ALPIDEM] are 28% and 8.15.
In data set [2], `O=C(C(=O)N1CCCCC1)c1c(-c2ccccc2)[nH]c2ccccc12` showed an inhibition of 3%. This compound also gave a pKi in data set [3] of 6.18.
In the case of `CCCCCN(CCCCC)C(=O)C(=O)c1c(-c2ccccc2)[nH]c2ccccc12`, the Activity in data set [1] is reported as 35%. The compound also registered an inhibition in data set [2] of 3%. In data set [3], this compound showed a pKi of 7.80.
In data set [1], `CCCN(CCC)C(=O)C(=O)c1c(-c2ccc(Cl)cc2)[nH]c2ccc(Cl)cc12` returned an Activity of 49%. In data set [2], the inhibition is 5%. Besides, in data set [3], the pKi was 9.21.
The corresponding values for `CCCCN(CCCC)C(=O)C(=O)c1c(-c2ccc(C)cc2)[nH]c2ccccc12` are 58%, 11% and 8.42.
The corresponding values for `CCCCN(CCCC)C(=O)C(=O)c1c(-c2ccccc2)[nH]c2ccccc12` are 23%, 3% and 8.12.
In the case of `CCCN(CCC)C(=O)C(=O)c1c(-c2ccccc2)[nH]c2ccccc12`, the Activity in data set [1] was determined as 8%. In addition, in data set [2], the inhibition was 16%.
Consider `CCCCNC(=O)C(=O)c1c(-c2ccccc2)[nH]c2ccccc12`, for which, in data set [2], the inhibition turned out to be 12%. This compound gave a pKi in data set [3] of 5.93.
In data set [1], `CCCCCCN(CCCCCC)C(=O)C(=O)c1c(-c2ccccc2)[nH]c2ccc(Cl)cc12` came in with an Activity of 31%. The compound also displayed an inhibition in data set [2] of 3%. Moreover, in data set [3], the pKi was 7.23.
`CCN(CC)C(=O)C(=O)c1c(-c2ccccc2)[nH]c2ccccc12` registered an inhibition in data set [2] of 6%. The compound also had a pKi in data set [3] of 7.37.
In data set [1], `CCCCN(CCCC)C(=O)C(=O)c1c(-c2ccccc2)[nH]c2ccc(Cl)cc12` gave an Activity of 5%. Also, in data set [2], the inhibition was 13%. In addition, in data set [3], the pKi was 8.31.
In turn, `CCCN(CCC)C(=O)C(=O)c1c(-c2ccc(F)cc2)[nH]c2ccccc12` returned an Activity in data set [1] of 20%. In addition, the inhibition in data set [2] turned out to be 4%. Moreover, in data set [3], the negative-log Ki (pKi) is 8.37.
`CCCCN(CCCC)C(=O)C(=O)c1c(-c2ccc(Cl)cc2)[nH]c2ccccc12` came in with an Activity in data set [1] of 55%. This compound registered an inhibition in data set [2] of 0%. The compound further had a negative-log Ki (pKi) in data set [3] of 9.00.
The corresponding values for `CCC(C)N(C(=O)C(=O)c1c(-c2ccccc2)[nH]c2ccccc12)C(C)CC` (stereo unspecified) are 10%, 5% and 7.77.
The corresponding values for `CCCCCCN(CCCCCC)C(=O)C(=O)c1c(-c2ccc(F)cc2)[nH]c2ccccc12` are 62%, 0% and 9.43.

Source of the values: ChEMBL document CHEMBL1149195, “N,N-dialkyl-2-phenylindol-3-ylglyoxylamides. A new class of potent and selective ligands at the peripheral benzodiazepine receptor” (J Med Chem, 2004).
